Activity calls are given as the source filed them. The calls are words filed in the database; no cut-off is given here.
Columns and labels:
MEF [1] = assay: Induction of autophagy in Bax/Bak double knockout MEF assessed as autophagosome formation at 2 to 4 uM after 15 hrs by Cyto-ID reagent/ Hoechst 33342 staining based fluorescence assay; type: functional, cell-based; details: Mus musculus
Procedure, shortened: (§1)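 Wild-type and Bax/Bak double-knockout MEFs treated 15 h at the indicated concentrations alongside DMSO vehicle. Stained with Cyto-ID reagent (green) for autophagosomes and MDC (blue) for acidic vacuoles, then imaged.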

HeLa [2] = assay: Induction of autophagic cell death in human HeLa cells after 24 hrs by MTT assay; type: functional, cell-based
Procedure, shortened: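 MTT viability assay in HeLa cells after 24 h treatment over a log concentration range, with DMSO vehicle control. Viable cells normalized to DMSO-treated cells as percent viability. EC50 estimated from a sigmoidal dose–response curve.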

HeLa [3] = assay: Induction of autophagic cell death in human HeLa cells at 8 uM after 24 hrs by MTT assay relative to control; type: functional
Procedure, shortened: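 HeLa cells exposed 24 h to compound at graded concentrations with DMSO vehicle control; viability read by MTT assay and viable cell number normalized against DMSO-treated cells to give percent viable cells.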

HeLa [4] = assay: Induction of autophagy in human HeLa cells assessed as accumulation of acidic vacuoles after 24 hrs by MDC/Hoechst 33342 staining based fluorescence assay; type: functional, cell-based
Procedure, shortened: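 HeLa cells exposed 24 h over a dose range with DMSO vehicle control, then stained with MDC for acidic vacuoles. Fluorescence read at 335/512 nm (Ex/Em) and normalized to viable cell number from a parallel MTT assay. Per-cell signal expressed relative to DMSO-treated cells as fold intensity. Sigmoidal dose–response curve fitted.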

MEF [5] = assay: Induction of autophagy in wild-type MEF assessed as conversion of LC3-1 to LC3-2 at 2.5 to 5 uM after 15 hrs by Western blot analysis; type: functional, cell-based; details: Mus musculus
Procedure, shortened: (§2)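 Wild-type and Bax/Bak double-knockout MEFs treated 15 h at the indicated concentrations with DMSO vehicle control. LC3-I to LC3-II conversion assessed by immunoblot.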

MEF [6] = assay: Induction of autophagy in Bax/Bak double knockout MEF assessed as accumulation of acidic vacuoles at 2 to 4 uM after 15 hrs by MDC/Hoechst 33342 staining based fluorescence assay; type: functional, cell-based; details: Mus musculus; procedure, shortened: as §1
HeLa [7] = assay: Induction of autophagy in human HeLa cells assessed as accumulation of LC3-2 at 2.5 to 5 uM after 24 hrs by Western blot analysis; type: functional, cell-based
Procedure, shortened: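 Immunoblot of HeLa lysates for LC3-I to LC3-II conversion after 24 h treatment, with DMSO vehicle control and actin probed as reference.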

MEF [8] = assay: Induction of autophagic cell death in Bax/Bak double knockout MEF after 15 hrs by MTT assay; details: Mus musculus
MEF [9] = assay: Induction of autophagy in Bax/Bak double knockout MEF assessed as conversion of LC3-1 to LC3-2 at 2.5 to 5 uM after 15 hrs by Western blot analysis; type: functional, cell-based; details: Mus musculus; procedure, shortened: as §2
MEF [10] = assay: Induction of autophagic cell death in wild-type MEF after 15 hrs by MTT assay; details: Mus musculus
HeLa [11] = assay: Induction of autophagy in human HeLa cells assessed as autophagosome formation after 24 hrs by Cyto-ID reagent/ Hoechst 33342 staining based fluorescence assay; type: functional, cell-based
Procedure, shortened: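 HeLa cells treated 24 h at various doses, DMSO as vehicle control. Stained with Hoechst 33342 and green Cyto-ID reagent and imaged under DAPI and GFP filters. Plate read at 340/480 nm (Hoechst) and 480/539 nm (Cyto-ID) Ex/Em. Cyto-ID fluorescence per cell taken relative to DMSO-treated cells, and a sigmoidal dose–response curve constructed.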

MEF [12] = assay: Induction of autophagy in wild-type MEF assessed as accumulation of acidic vacuoles at 2 to 4 uM after 15 hrs by MDC/Hoechst 33342 staining based fluorescence assay; type: functional, cell-based; details: Mus musculus; procedure, shortened: as §1
MEF [13] = assay: Induction of autophagy in wild-type MEF assessed as autophagosome formation at 2 to 4 uM after 15 hrs by Cyto-ID reagent/ Hoechst 33342 staining based fluorescence assay; type: functional, cell-based; details: Mus musculus; procedure, shortened: as §1
HeLa [14] = assay: Induction of autophagy in human HeLa cells assessed as accumulation of acidic vacuoles at 3 and 25 uM after 24 hrs by MDC/Hoechst 33342 staining based fluorescence assay; type: functional, cell-based
Procedure, shortened: (§3)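 Acidic vacuoles in HeLa cells after 24 h exposure, with DMSO vehicle control. Cells stained with MDC and imaged under the DAPI filter.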

HeLa [15] = assay: Induction of autophagy in human HeLa cells assessed as acidic vacuoles at 3 to 25 uM after 24 hrs by MDC/Hoechst 33342 staining based fluorescence assay; type: functional, cell-based; procedure, shortened: as §3

Compound: O=C(NCCN1CCCC1)c1coc(CSc2nc3sc4c(c3c(=O)n2Cc2ccccc2)CCCC4)n1
- Activity (MEF [1]): Active
- EC50 (HeLa [2]): 3.5 µM
- fold change (FC) (HeLa [3]): 5
- EC50 (HeLa [4]): 1.3 µM
- Activity (MEF [5]): Active
- Activity (MEF [6]): Active
- Activity (HeLa [7]): Active
- EC50 (MEF [8]): 2.2 µM
- Activity (MEF [9]): Active
- EC50 (MEF [10]): 2.1 µM
- Activity (HeLa [11]): Dose-dependent effect
- EC50 (HeLa [11]): 3.5 µM
- Activity (MEF [12]): Active
- Activity (MEF [13]): Active

Compound: O=C(NCCC1CCCC1)c1coc(CSc2nc3sc4c(c3c(=O)n2Cc2ccccc2)CCCC4)n1
- Activity (MEF [1]): inactive
- Activity (HeLa [14]): inactive
- EC50 (HeLa [2]): 25 µM
- Activity (MEF [5]): inactive
- Activity (MEF [6]): inactive
- EC50 (MEF [8]): 24.2 µM
- Activity (MEF [9]): inactive
- EC50 (MEF [10]): 28.6 µM
- Activity (HeLa [15]): inactive
- Activity (MEF [12]): inactive
- Activity (MEF [13]): inactive
